# Assays:
# [1] = test system: Candida albicans; test: Fungicidal activity against fluconazole-susceptible Candida albicans assessed as growth inhibition by sub-culturing on Agar plate and incubated for 24 to 48 hrs; assay type: functional
# How it was run: (§1)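 C. albicans clinical isolates were tested: 8 fluconazole-susceptible and 3 fluconazole-resistant. Isolates were called resistant at a fluconazole MIC ≥8 μg/mL, per CLSI 2012 interpretive guidelines. Compounds were diluted to test concentrations in 1% DMSO, which served as the negative control. Fluconazole was the positive control. Values are means per group.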
# [2] = test system: Candida albicans; test: Fungicidal activity against fluconazole-resistant Candida albicans assessed as growth inhibition by sub-culturing on Agar plate and incubated for 24 to 48 hrs; assay type: functional; how it was run: as §1
# [3] = test system: Candida albicans; test: Antifungal activity against fluconazole-susceptible Candida albicans assessed as growth inhibition measured after 24 hrs by CLSI protocol based broth microdilution method; assay type: functional; how it was run: as §1
# [4] = test system: Candida albicans; test: Antifungal activity against fluconazole-resistant Candida albicans assessed as growth inhibition measured after 24 hrs by CLSI protocol based broth microdilution method; assay type: functional; how it was run: as §1
# [5] = Hemolytic activity against horse erythrocytes at 4 to 125 ug/ml measured after 3 hrs by spectrophometric analysis; assay type: ADME, cell-based, Equus caballus, Erythrocyte; conditions: read-out: Activity
# How it was run: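 Horse red blood cells exposed to compound. Hemolysis read as absorbance at 450 nm and expressed as % lysis relative to 1% Triton X-100, taken as 100% hemolysis.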
# [6] = test system: Candida albicans; test: Induction of apoptosis in Candida albicans SC5314 protoplasts assessed as early apoptotic cells at 1/2 MIC measured after 3 hrs by Annexin V-FITC/propidium iodide staining based flow cytometry (reference value: 3.47 +/- 0.26 %); assay type: functional
# [7] = test system: Candida albicans; test: Induction of apoptosis in Candida albicans SC5314 protoplasts assessed as viable cells at 1/2 MIC measured after 3 hrs by Annexin V-FITC/propidium iodide staining based flow cytometry (reference value: 96.3 %); assay type: functional
# [8] = test system: Candida albicans; test: Induction of apoptosis in Candida albicans SC5314 protoplasts assessed as late apoptotic cells at 1/2 MIC measured after 3 hrs by Annexin V-FITC/propidium iodide staining based flow cytometry (reference value: 0.06 +/- 0.01 %); assay type: functional
# [9] = test system: Candida albicans; test: Induction of apoptosis in Candida albicans SC5314 protoplasts assessed as necrotic cells at 1/2 MIC measured after 3 hrs by Annexin V-FITC/propidium iodide staining based flow cytometry (reference value: 0.15 +/- 0.03 %); assay type: functional
# [10] = test system: Candida albicans; test: Antifungal activity against Candida albicans SC5314 assessed as effect on fungal cell viability by measuring dead cells at MIC measured after 3 hrs by Muse cell analyzer (reference value: 1.4 %); assay type: functional
# How it was run: (§2)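 Candida albicans SC5314 cells at a density of 1 × 107 were exposed to each compound at its MIC. Live and dead cells were counted with the Muse Count & Viability kit. Untreated cells were the negative control and heat-killed cells the positive control. A cell size index was run in the same assay to separate cells from debris and non-nucleated cells.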
# [11] = test system: Candida albicans; test: Induction of DNA damage in Candida albicans SC5314 assessed as apoptotic cells at 1/2 MIC measured after 3 hrs by TUNEL based confocal microscopy relative to control; assay type: functional
# How it was run: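 SC5314 cells exposed to 1/2 MIC of compound, then TUNEL-labelled with fluorescent dUTP (Ex/Em 488/515 nm) and counterstained with Hoechst 33342 (Ex/Em 350/460 nm). Imaged by confocal laser scanning microscopy and scored as % TUNEL-positive nuclei against untreated control.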
# [12] = test system: Candida albicans; test: Antifungal activity against Candida albicans SC5314 assessed as effect on fungal cell viability by measuring live cells at MIC measured after 3 hrs by Muse cell analyzer (reference value: 98.6 %); assay type: functional
# [13] = test system: Candida albicans; test: Antifungal activity against Candida albicans SC5314 assessed as effect on fungal cell death at MIC measured after 3 hrs by Muse cell analyzer relative to control; assay type: functional; how it was run: as §2
# [14] = test system: Candida albicans; test: Induction of DNA damage in Candida albicans SC5314 assessed as increase in TUNEL positive nuclei at 0.125 ug/ml measured after 3 hrs by TUNEL based confocal microscopy relative to control; assay type: functional
# How it was run: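 SC5314 cells treated with 0.125 μg/mL amphotericin B, then TUNEL-labelled with fluorescent dUTP and counterstained with Hoechst 33342. Confocal microscopy scored TUNEL-positive (green) nuclei relative to untreated cells.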
Structure (SMILES),MFC [1] [µg/mL],MFC [2] [µg/mL],MIC [3] [µg/mL],MIC [4] [µg/mL],hemolysis at 3 h [5] [%],Activity [6] [%],Activity [7] [%],Activity [8] [%],Activity [9] [%],Activity [10] [%],Activity [11],Activity [12] [%],Activity [13] [%],Activity [14] [%]
N#C/C=C/c1ccccc1 [CINNAMONITRILE],> 125,> 125,> 125,> 125,,,,,,,,,,
O=C(Cn1nnc(/C=C/c2ccccc2)n1)N/N=C/c1ccc(Cl)cc1,> 125,,64,64,,,,,,,,,,
O=C(Cn1nnc(/C=C/c2ccccc2)n1)N/N=C/c1ccccc1[N+](=O)[O-],4,4,0.5,0.5,10 to 40,13.37,48.3,36.34,1.98,59.6,25 - 55%,40.4,,
O/N=C/C=C/c1ccccc1,> 125,,> 125,,,,,,,,,,,
CCOc1ccc(/C=N/NC(=O)Cn2nnc(/C=C/c3ccccc3)n2)cc1,8,8,4,8,10 to 40,10.49,59.9,27.92,2.44,53.6,25 - 55%,46.4,,
C(=C\c1nn[nH]n1)/c1ccccc1,> 125,,> 125,,,,,,,,,,,
OC(Cn1cncn1)(Cn1cncn1)c1ccc(F)cc1F [FLUCONAZOLE],,,0.25,16,,,,,,,,,,
O=C(Cn1nnc(/C=C/c2ccccc2)n1)N/N=C/c1ccccc1Cl,> 125,,64,125,,,,,,,,,,
CCOC(=O)Cn1nnc(/C=C/c2ccccc2)n1,> 125,,> 125,,,,,,,,,,,
COc1ccc(/C=N/NC(=O)Cn2nnc(/C=C/c3ccccc3)n2)cc1,8,16,8,8,10 to 40,13.9,60.9,23.6,1.78,47.7,25 - 55%,52.3,,
COc1ccc(/C=N/NC(=O)Cn2nnc(/C=C/c3ccccc3)n2)cc1OC,8,8,2,4,10 to 40,9.69,61.4,24.93,4.55,55.2,25 - 55%,44.8,,
O=C(Cn1nnc(/C=C/c2ccccc2)n1)N/N=C/c1ccc([N+](=O)[O-])cc1,1,1,0.125,0.5,10 to 40,8.21,33.8,48.3,9.8,77.2,25 - 55%,22.8,>75,
O=C(Cn1nnc(/C=C/c2ccccc2)n1)N/N=C/c1ccccc1,> 125,,125,125,,,,,,,,,,
O=C(Cn1nnc(/C=C/c2ccccc2)n1)N/N=C/c1cccc([N+](=O)[O-])c1,1,1,0.25,0.5,10 to 40,8.23,35.3,44.65,11.7,70.4,25 - 55%,29.6,,
Cc1ccc(/C=N/NC(=O)Cn2nnc(/C=C/c3ccccc3)n2)cc1,16,16,16,16,10 to 40,10.18,71.3,15.6,3.7,44.2,25 - 55%,55.8,,
NNC(=O)Cn1nnc(/C=C/c2ccccc2)n1,> 125,,> 125,,,,,,,,,,,
C[C@@H]1[C@H](O)[C@@H](C)/C=C/C=C/C=C/C=C/C=C/C=C/C=C/[C@H](O[C@@H]2O[C@H](C)[C@@H](O)[C@H](N)[C@@H]2O)C[C@@H]2O[C@](O)(C[C@@H](O)C[C@@H](O)[C@H](O)CC[C@@H](O)C[C@@H](O)CC(=O)O[C@H]1C)C[C@H](O)[C@H]2C(=O)O [AMPHOTERICIN B],,,,,,,,,,,,,,>90

# — ChEMBL document CHEMBL4342514, “Azole Based Acetohydrazide Derivatives of Cinnamaldehyde Target and Kill Candida albicans by Causing Cellular Apoptosis” (ACS Med Chem Lett, 2020)
